# Sampled rows, rich in hits. Any-hit rate of the full collection: about 8.9%.
# MT stabilizer: stabilizes microtubules in HeLa cells; 0.83% of 200,000 active; HeLa tubulin immunostaining HCS, 24 h; share of cells brighter than vehicle mean+2SD; % tubulin-high responders, % at 10 µM; AID 2205;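 active = plate Z-score above 3 for both tubulin-high and condensed-nucleus cell shares, with cell loss under 80%, at 10 µM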;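 note: anti alpha tubulin signal scored within the nucleus-defined area of each cell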
# HSV augment: increases HSV replication in cells | maximum fold increase | 0.005% of 220,000 active | HSV replication augmentation in cells, fold increase; in the data active = maximum fold increase above about 1.5; tested in PC3 cells
# L major viab: Leishmania major promastigote growth inhibition | Leishmania major promastigotes, resazurin fluorescence viability | inhibition, % at 10 µM | 9% of 200,000 active | AID 1063; in the data active = inhibition above about 50%;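 note: promastigotes grown with compound for 44 hours at 28 °C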
# Dynein transport: dynein cargo transport inhibition; 3617.4 mouse cells, GR-EGFP nuclear translocation imaging; test concentration mostly 20 µM; stimulated with dexamethasone, 1 µM; stronger effect = lower value; z-score, hits read low; 0.47% of 220,000 active;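 active = plate z-score of nuclear minus cytoplasmic receptor signal below a set negative limit, without overly bright fluorescence or cell loss, cut at about -3.5 in these data, passing the limit was not always enough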;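 note: z-score of nuclear minus cytoplasmic ring GR-EGFP intensity difference per well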
#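 medium = tetracycline-free induction medium containing charcoal-stripped FBS | also added = 1.0 µM final dexamethasone stimulus | schedule = 48 h induction, 1 h compound, 30 min dex at 37 °C | technique = fixed, Hoechst-stained cells imaged at 10x for EGFP | measure = GR-EGFP nuclear translocation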
# bCat nuc transl: alters nuclear translocation of beta-catenin in HeLa cells | immunofluorescence imaging | nuclear translocation activity, % at 5 µM | 0.3% of 190,000 active | AID 1665;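 active = nuclear translocation activity above 50% at 5 µM, with a well cell count of 50 or more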;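 note: per-cell ratio of nuclear to cytoplasmic median beta-catenin stain intensity; plate controls were DMSO negative control for no effect and GSK-3 inhibitor IX positive control for full effect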
#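 Assay system: human HeLa cells, native beta-catenin; doses: 5 µM primary, 0.02–20 µM confirmation; incubation: compound treatment 24 h, 37°C, 5% CO2; technique: fluorescence imaging of beta-catenin antibody stain plus DAPI; measure: % activation, nuclear-to-cytoplasmic median beta-catenin signal ratio per cell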
# Active calls of the source: *; i = inactive; . = no result given.
SMILES,MT stabilizer,HSV augment,L major viab,Dynein transport,bCat nuc transl
CCOC(=O)C(C)C1(O)c2ccccc2-c2ncccc21 (stereo unspecified),3.8,i,-5.0,-0.447,-1.5
Cc1c(CCOC(=O)C23CC4CC(CC(C)(C4)C2)C3)sc[n+]1CC(=O)c1ccccc1,1.9,i,2.9,3.33,-1.0
Cc1cccn2c(/C=N/OCc3cccc(F)c3)c(-c3ccc(Cl)cc3)nc12,2.7,i,56.1*,-0.321,.
COc1ccccc1NS(=O)(=O)c1cc(NC(=O)C2CCC2)ccc1N1CCCCC1,.,i,.,0.34,-1.3
CCn1c(=N)n(CC(O)COc2cccc(C)c2)c2ccccc21 (stereo unspecified),3.6,i,57.9*,-0.178,.
Cc1ccc(S(=O)(=O)N2CCOCC2)cc1NC(=O)COC(=O)Cc1ccsc1,2.4,i,-4.2,-0.067,2.0
Cc1ccc(NC(=S)NCC2CCN(C(C)c3ccccc3)C2)cc1C (stereo unspecified),3.7,i,81.7*,-0.0132,0.1
CCOC(=O)c1[nH]c(C)c(/C(O)=C2\C(=O)C(=O)N(CCN(C)C)C2c2ccc(C)o2)c1C (stereo unspecified),26.3,i,-0.4,-0.725,-6.8
Cc1ccc2nc3c(cc(C(N)=S)c(=N)n3CCCOC(C)C)c(=O)n2c1,6.4,i,85.7*,1.15,-4.0
CN(C)c1ccc(-c2cccc(C3CC=CC4C3C(=O)N(Cc3ccccc3)C4c3ccc4ccccc4c3)c2)cc1 (stereo unspecified),.,i,.,1.7,-1.0
Cc1cc(C(=O)CSc2nnc(-c3cccc(F)c3)n2N)c(C)n1Cc1ccc2c(c1)OCO2,4.7,i,74.8*,-0.0435,-2.1
Nc1ccc(N2CCCCC2)c(S(=O)(=O)Nc2ccccc2Cl)c1,.,i,.,0.968,0.5
CNC(=S)N1N=C(c2ccc(Br)cc2)CC1c1ccc(N(C)C)cc1 (stereo unspecified),4.0,i,51.4*,-0.648,-0.1
Cc1cc(N(C)C)ccc1[N+](=O)[O-],2.7,i,-6.7,-0.618,-1.9
Cc1ccc(OCCCCN(C)Cc2ccccc2)c(Br)c1,3.0,i,90.5*,-0.13,-3.3
O=C(/C=N/O)NCc1cccnc1,4.1,i,-4.0,-0.214,-1.3
CCCCNC(=O)Cn1nc([N+](=O)[O-])c([N+](=O)[O-])c1C,4.4,i,79.2*,0.69,-0.1
Cn1c(=O)n(CCCOc2ccc(Br)cc2)c2ccccc21,1.1,i,0.3,-0.252,-0.4
CC1CCCCC1NCC#CCOc1ccc(Cl)cc1 (stereo unspecified),1.5,i,83.0*,0.236,-1.9
COc1ccc(-c2ccc(C3C(C#N)=C(N)Oc4n[nH]c(C)c43)o2)cc1 (stereo unspecified),2.6,i,71.2*,-0.1,14.1
COc1ccc(N2CCN(c3c(S(=O)(=O)c4ccccc4)cnc4ccc(OC)cc34)CC2)cc1,7.1,i,60.9*,0.339,-1.4
Cc1ccc(NC(=O)C(C)OC(=O)c2ccc(NS(=O)(=O)c3ccc(F)c(F)c3)cc2)cc1 (stereo unspecified),1.4,i,-4.2,-0.716,-2.8
Cc1ccc(NC(=O)CSc2ccc(-c3ccco3)nn2)cc1,4.0,.,11.7,-0.0312,0.6
Cc1cc2cc3c(cc2nc1SCc1ccc(C(=O)O)cc1)OCCO3,1.7,i,-2.6,-0.0532,1.6
CCC1CSC(Nc2ccc(C(=O)/C=C/c3ccc(Br)cc3)cc2)=N1 (stereo unspecified),3.5,i,97.5*,1.54,.
SMILES,MT stabilizer,HSV augment,L major viab,Dynein transport,bCat nuc transl
Cc1c(N=c2scc(-c3ccccc3)n2C)c(=O)n(-c2ccccc2)n1C,4.8,i,26.6,-0.478,1.1
COc1ccc(S(=O)(=O)Nc2cc3c4c(oc3c3ccccc23)CCCC4=O)cc1,24.9*,i,19.5,-0.365,-1.3
COc1ccc(NS(=O)(=O)c2cc(NC(=O)c3cccs3)ccc2N2CCOCC2)cc1,13.0*,i,47.6,-0.511,-1.1
CN(C)C(=O)N1CCCC(C(=O)NCCc2ccccc2)C1 (stereo unspecified),2.5,i,-2.3,0.121,-0.4
CCN1CCN(c2ccc(NC(=O)c3cccc(OCc4ccccc4)c3)cc2)CC1,2.2,i,-1.7,-0.36,-10.2
C=CCc1cc(Cl)ccc1OCCCNC(C)CC (stereo unspecified),4.5,i,100.2*,-0.564,0.9
CC(=O)c1ccc(N2CCN(C(=O)C3(S(=O)(=O)c4ccc(Cl)cc4)CC3)CC2)cc1,3.8,i,3.3,-0.491,-1.3
COc1cccc(OC)c1C(=O)OCC(=O)Nc1ccc(OC(F)(F)F)cc1,1.6,i,15.1,-1.06,-6.0
NC(=S)N/N=C\c1ccc(-c2cccc(Cl)c2Cl)o1,1.3,i,100.4*,0.855,.
Cc1ccc(N(C)C(=O)n2cnc3ccccc32)cc1,2.4,i,-4.8,-0.334,-0.6
c1cc(CN2CCCCC2)cc(OCCCNc2nc3ccccc3s2)c1,.,i,.,.,.
CCN(c1cccc(C)c1)S(=O)(=O)c1ccc2c3c(cccc13)C(=O)N2,4.8,i,98.9*,0.812,-2.8
COc1ccc(-c2cc(C(=O)N/N=C/c3ccc4c(c3)OCO4)c3ccccc3n2)c(OC)c1,3.9,i,77.4*,0.595,3.2
O=C(N/N=C/c1cc(Br)cs1)c1ccc2c(c1)OCCO2,.,i,.,-0.366,-1.1
COc1ccc(CNc2nc(NCc3ccc(OC)c(OC)c3)n(C(=O)c3cccs3)n2)cc1OC,3.9,i,96.8*,-0.746,-2.3
CCc1ccc(/C=N/NC(=O)c2cc(-c3ccncc3)nc3ccccc23)s1,9.4,i,31.4,0.764,66.1*
Cc1ccc(S(=O)(=O)N2CCCCC2)cc1C(=O)Nc1cccnc1,.,i,.,-0.256,-5.3
O=C(CCC1CCCN(Cc2ccncc2)C1)NCc1ccc(F)c(F)c1 (stereo unspecified),5.4,i,91.7*,-0.0663,0.7
CCC(c1nnnn1C1CCCCC1)N(Cc1ccco1)Cc1cc2ccc(OC)cc2[nH]c1=O (stereo unspecified),3.7,i,74.3*,-0.61,-0.8
O=C(c1ccc2c(c1)OCO2)C1CCCN(C2CCN(CCc3ccccc3)CC2)C1 (stereo unspecified),2.1,i,98.3*,0.358,-3.9
O=[N+]([O-])c1cncc([N+](=O)[O-])c1Nc1ccccc1Cl,4.7,i,79.5*,0.563,-1.7
CN1CCN(C(=O)c2cnn3c(C(F)(F)F)cc(-c4ccc5c(c4)OCO5)nc23)CC1,4.3,i,84.2*,0.721,-0.6
CCn1ncc(/C=N\NC(=O)c2ccc3c(c2)c(C)c(C)n3Cc2ccccc2)c1C,2.0,i,11.9,0.549,2.0
COc1ccc(C(C)=O)cc1COC(=O)c1cnc(Cl)c(Cl)c1,2.1,i,-1.6,-0.758,2.3
O=C(NCCCOc1cccc(CN2CCCCC2)c1)c1ccc(Cl)c(Cl)c1,2.9,i,66.3*,-0.8,-1.4
CCOc1cc2[nH]c(=O)n(CCc3ccc(OC)c(OC)c3)c(=O)c2cc1OCC,4.3,i,16.9,-0.371,-4.6
O=C(N/N=C/c1ccc([N+](=O)[O-])o1)c1cc2ccccc2o1,.,i,.,-1.06,-0.3
C=CCOC(=O)c1[nH]c2c(c1C)C(=O)CC(c1cc(OC)c(OC)c(OC)c1)C2 (stereo unspecified),3.3,i,7.5,0.715,5.2
O=C(CN1C(=O)c2cccc3cccc1c23)Nc1ccccc1C(=O)NCc1ccco1,1.8,i,82.5*,0.398,.

# Screening data as filed in PubChem.
